# Active and inactive are the calls of the source. The calls are words filed in the database; no cut-off is given here.
# Assays:
# [1] = system: HCT-116; experiment: Cytotoxicity against human HCT-116 cells assessed as reduction in cell viability at 44 nM incubated for 4 hrs by MTS assay; type: toxicity, cell-based; conditions: hct-116, 4 h, 0.044 µM
# [2] = system: SF3A1 pre-mRNA; experiment: Modulation of splicing in SF3A1 pre-mRNA in human HCT-116 cells assessed as intron 6 retention level at 44 nM incubated for 4 hrs by qRT-PCR analysis; type: functional, cell-based; conditions: filed as modulator
# [3] = system: SF3B2 pre-mRNA; experiment: Modulation of splicing in SF3B2 pre-mRNA in human HCT-116 cells assessed as intron 10 retention level at 44 nM incubated for 4 hrs by qRT-PCR analysis; type: functional, cell-based; conditions: filed as modulator
# Summary of the method: (§1)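 HCT-116 cells in supplemented McCoy's 5a, compound added from DMSO stock to a final 0.5% DMSO, 4 h at a single standardized concentration per analogue. Total RNA isolated and DNase-treated (1 µg). qPCR used 2.5 µM each primer on 5 ng cDNA, 40 cycles. Intron retention was computed by the 2^-CT method relative to GAPDH and expressed versus untreated cells set to 1.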
# [4] = system: AURKA pre-mRNA; experiment: Modulation of splicing in AURKA pre-mRNA in human HCT-116 cells assessed as effect on exon 4 skipping at 44 nM incubated for 4 hrs by qRT-PCR analysis; type: functional, cell-based; conditions: filed as modulator
# [5] = system: DNAJB1 pre-mRNA; experiment: Modulation of splicing in DNAJB1 pre-mRNA in human HCT-116 cells assessed as intron 2 retention level at 44 nM incubated for 4 hrs by qRT-PCR analysis; type: functional, cell-based; conditions: filed as modulator
# [6] = Cytotoxicity against human HCT-116 cells assessed as cell growth inhibition incubated for 72 hrs by MTS assay; type: toxicity, cell-based
# Summary of the method: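 HCT-116 cells (ATCC; split every other day, no more than five generations, mycoplasma-tested) plated at 5 × 10³ cells/well in supplemented McCoy's 5a and grown 24 h at 37 °C, 5% CO₂. Compound added from DMSO (0.5% DMSO final) for 72 h. Cells washed with PBS, MTS reagent added for 2 h at 37 °C, A490 read against A690. GI₅₀ fitted from dose curves of 3 biological replicates.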
# [7] = system: HCT-116; experiment: Modulation of splicing in PLK-1 pre-mRNA in human HCT-116 cells assessed as effect on exon 3 inclusion at 44 nM incubated for 4 hrs by qRT-PCR analysis; type: functional, cell-based; conditions: filed as modulator
# [8] = system: SF3B1 pre-mRNA; experiment: Modulation of splicing in SF3B1 pre-mRNA in human HCT-116 cells assessed as intron 13 retention level at 44 nM incubated for 4 hrs by qRT-PCR analysis; type: functional, cell-based; conditions: filed as modulator; summary of the method: as §1
# [9] = system: SF3A3 pre-mRNA; experiment: Modulation of splicing in SF3A3 pre-mRNA in human HCT-116 cells assessed as intron 5 retention level at 44 nM incubated for 4 hrs by qRT-PCR analysis; type: functional, cell-based; conditions: filed as modulator
# [10] = system: HCT-116; experiment: Cytotoxicity against human HCT-116 cells assessed as reduction in cell viability at 500 nM incubated for 24 hrs by MTS assay; type: toxicity, cell-based; conditions: hct-116, 24 h, 0.5 µM
# Summary of the method: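 HCT-116 cells plated at 5 × 10³ cells/well in supplemented McCoy's 5a and grown 24 h at 37 °C, 5% CO₂. Compound given at 500 nM, the top dose of the 24 h splicing series, in 0.5% DMSO for 24 h. Cells washed with PBS, MTS reagent added for 2 h at 37 °C, A490 read against A690.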
# [11] = system: SF3B1 pre-mRNA; experiment: Modulation of splicing in SF3B1 pre-mRNA in human HCT-116 cells assessed as intron 13 retention level at 8.6 uM incubated for 4 hrs by qRT-PCR analysis; type: functional, cell-based; conditions: filed as modulator; summary of the method: as §1
# [12] = system: AURKA pre-mRNA; experiment: Modulation of splicing in AURKA pre-mRNA in human HCT-116 cells assessed as effect on exon 4 skipping at 8.6 uM incubated for 4 hrs by qRT-PCR analysis; type: functional, cell-based; conditions: filed as modulator
# [13] = system: SF3B1 pre-mRNA; experiment: Modulation of splicing in SF3B1 pre-mRNA in human HCT-116 cells assessed as intron 13 retention at 100 to 500 nM incubated for 24 hrs by qRT-PCR analysis; type: functional, cell-based; conditions: dose 100-500 nM
# Summary of the method: (§2)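 HCT-116 cells in supplemented McCoy's 5a with 0.5% final DMSO were treated for 24 h at 100, 250 or 500 nM. Total RNA isolated and DNase-treated (1 µg). qPCR used 2.5 µM each primer on 5 ng cDNA, 40 cycles. Intron retention was computed by the 2^-CT method relative to GAPDH and expressed versus untreated cells set to 1.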
# [14] = system: HCT-116; experiment: Cytotoxicity against human HCT-116 cells assessed as reduction in cell viability at 8.6 uM incubated for 4 hrs by MTS assay; type: toxicity, cell-based; conditions: hct-116, 4 h
# [15] = system: SF3B2 pre-mRNA; experiment: Modulation of splicing in SF3B2 pre-mRNA in human HCT-116 cells assessed as intron 10 retention level at 8.6 uM incubated for 4 hrs by qRT-PCR analysis; type: functional, cell-based; conditions: filed as modulator; summary of the method: as §1
# [16] = system: SF3A3 pre-mRNA; experiment: Modulation of splicing in SF3A3 pre-mRNA in human HCT-116 cells assessed as intron 5 retention level at 8.6 uM incubated for 4 hrs by qRT-PCR analysis; type: functional, cell-based; conditions: filed as modulator; summary of the method: as §1
# [17] = system: DNAJB1 pre-mRNA; experiment: Modulation of splicing in DNAJB1 pre-mRNA in human HCT-116 cells assessed as intron 2 retention level at 8.6 uM incubated for 4 hrs by qRT-PCR analysis; type: functional, cell-based; conditions: filed as modulator
# [18] = system: HCT-116; experiment: Modulation of splicing in PLK-1 pre-mRNA in human HCT-116 cells assessed as effect on exon 3 inclusion at 8.6 uM incubated for 4 hrs by qRT-PCR analysis; type: functional, cell-based; conditions: filed as modulator
# [19] = system: SF3B2 pre-mRNA; experiment: Modulation of splicing in SF3B2 pre-mRNA in human HCT-116 cells assessed as intron 10 retention at 100 to 500 nM incubated for 24 hrs by qRT-PCR analysis; type: functional, cell-based; conditions: dose 100-500 nM; summary of the method: as §2
# [20] = system: SF3A1 pre-mRNA; experiment: Modulation of splicing in SF3A1 pre-mRNA in human HCT-116 cells assessed as intron 6 retention level at 8.6 uM incubated for 4 hrs by qRT-PCR analysis; type: functional, cell-based; conditions: filed as modulator
# [21] = system: HCT-116; experiment: Modulation of splicing in MCL-1L pre-mRNA in human HCT-116 cells assessed as intron 5 retention at 100 to 500 nM incubated for 24 hrs by qRT-PCR analysis; type: functional, cell-based; conditions: dose 100-500 nM
# Summary of the method: (§3)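 HCT-116 cells in supplemented McCoy's 5a with 0.5% DMSO, treated 24 h at 100, 250 or 500 nM; untreated cells as control. Total RNA isolated, 1 µg DNase I-treated, reverse transcribed. qPCR on 5 ng cDNA with 2.5 µM each primer, 40 cycles of 95 °C 30 s, 55 °C 60 s, 72 °C 60 s. Splice-event primers for intron retention or exon skipping; SF2 primers measure total expression. 2^-CT method relative to GAPDH, untreated set at 1.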
# [22] = system: DNAJB1 pre-mRNA; experiment: Modulation of splicing in DNAJB1 pre-mRNA in human HCT-116 cells assessed as intron 2 retention at 100 to 500 nM incubated for 24 hrs by qRT-PCR analysis; type: functional, cell-based; conditions: dose 100-500 nM; summary of the method: as §3
# [23] = system: SF3A1 pre-mRNA; experiment: Modulation of splicing in SF3A1 pre-mRNA in human HCT-116 cells assessed as intron 6 retention at 100 to 500 nM incubated for 24 hrs by qRT-PCR analysis; type: functional, cell-based; conditions: dose 100-500 nM; summary of the method: as §3
# [24] = system: SF3A3 pre-mRNA; experiment: Modulation of splicing in SF3A3 pre-mRNA in human HCT-116 cells assessed as intron 5 retention at 100 to 500 nM incubated for 24 hrs by qRT-PCR analysis; type: functional, cell-based; conditions: dose 100-500 nM; summary of the method: as §3
# [25] = system: HCT-116; experiment: Cytotoxicity against human HCT-116 cells assessed as reduction in cell viability at 34 nM incubated for 4 hrs by MTS assay; type: toxicity, cell-based; conditions: hct-116, 4 h, 0.034 µM
# [26] = system: SF3B2 pre-mRNA; experiment: Modulation of splicing in SF3B2 pre-mRNA in human HCT-116 cells assessed as intron 10 retention level at 34 nM incubated for 4 hrs by qRT-PCR analysis; type: functional, cell-based; conditions: filed as modulator; summary of the method: as §1
# [27] = system: HCT-116; experiment: Downregulation of SF3 mRNA expression in human HCT-116 cells at 34 nM incubated for 4 hrs by qRT-PCR analysis; type: functional, cell-based
# [28] = system: SF3A1 pre-mRNA; experiment: Modulation of splicing in SF3A1 pre-mRNA in human HCT-116 cells assessed as intron 6 retention level at 34 nM incubated for 4 hrs by qRT-PCR analysis; type: functional, cell-based; conditions: filed as modulator
# [29] = system: SF3B1 pre-mRNA; experiment: Modulation of splicing in SF3B1 pre-mRNA in human HCT-116 cells assessed as intron 13 retention level at 34 nM incubated for 4 hrs by qRT-PCR analysis; type: functional, cell-based; conditions: filed as modulator; summary of the method: as §1
# [30] = system: DNAJB1 pre-mRNA; experiment: Modulation of splicing in DNAJB1 pre-mRNA in human HCT-116 cells assessed as intron 2 retention level at 34 nM incubated for 4 hrs by qRT-PCR analysis; type: functional, cell-based; conditions: filed as modulator
# [31] = system: SF3A3 pre-mRNA; experiment: Modulation of splicing in SF3A3 pre-mRNA in human HCT-116 cells assessed as intron 5 retention level at 34 nM incubated for 4 hrs by qRT-PCR analysis; type: functional, cell-based; conditions: filed as modulator
Compound,Activity [1],Activity [2],Activity [3],Activity [4],Activity [5],GI50 at 72 h [6],Activity [8],Activity [9],Activity [10],also measured
CC[C@H](OC)[C@@H](C)[C@H]1O[C@@H]1[C@H](O)[C@H](C)/C=C/C=C(\C)[C@H]1OC(=O)C[C@@H](O)CC[C@@](C)(O)[C@@H](OC(C)=O)/C=C/[C@@H]1C,Non-Toxic,> 3,> 3,Active,> 3,2.7 nM,< 3,< 3,–,Activity [7]: Active
CC[C@H](OC)[C@@H](C)[C@H]1O[C@@H]1[C@@H](O)[C@H](C)/C=C/C=C(\C)[C@H]1OC(=O)C[C@H](O)CC[C@@](C)(O)[C@H](OC(C)=O)/C=C/[C@@H]1C,–,–,–,–,–,860 nM,–,–,–,–
CC[C@H](OC)[C@@H](C)[C@H]1O[C@@H]1[C@H](OC)[C@H](C)/C=C/C=C(\C)[C@H]1OC(=O)C[C@H](O)CC[C@@](C)(O)[C@@H](OC(C)=O)/C=C/[C@@H]1C,Non-Toxic,> 3,> 3,Active,> 3,2.6 nM,< 3,< 3,Non-Toxic,–
CC[C@H](OC)[C@@H](C)[C@H]1O[C@@H]1[C@H](O)[C@H](C)/C=C/C=C(\C)[C@H]1OC(=O)C[C@H](O)CC[C@@](C)(O)[C@H](OC(C)=O)/C=C/[C@@H]1C,–,–,–,–,–,588 nM,–,–,Non-Toxic,Activity [11]: < 3; Activity [12]: Active; Activity [13]: inactive; Activity [14]: Non-Toxic; Activity [15]: > 3; Activity [16]: < 3; Activity [17]: > 3; Activity [18]: Active; Activity [19]: inactive; Activity [20]: > 3; Activity [21]: inactive; Activity [22]: inactive; Activity [23]: inactive; Activity [24]: inactive
CC[C@H](OC)[C@@H](C)[C@H]1O[C@@H]1[C@H](O)[C@H](C)/C=C/C=C(\C)[C@@H]1OC(=O)C[C@H](O)CC[C@@](C)(O)[C@@H](OC(C)=O)/C=C/[C@H]1C,–,–,–,–,–,41300 nM,–,–,–,–
CC[C@H](OC)[C@@H](C)[C@H]1O[C@@H]1[C@H](O)[C@H](C)/C=C/C=C(\C)[C@H]1OC(=O)C[C@H](O)CC[C@@](C)(O)[C@@H](OC(C)=O)/C=C/[C@@H]1C,–,–,–,–,–,1.9 nM,–,–,Non-Toxic,Activity [25]: Non-Toxic; Activity [26]: > 3; Activity [27]: Active; Activity [28]: > 3; Activity [29]: < 3; Activity [30]: > 3; Activity [31]: < 3
